Experimental findings from ChEMBL document CHEMBL4342528, “Discovery of a First-in-Class Protein Arginine Methyltransferase 6 (PRMT6) Covalent Inhibitor” (J Med Chem, 2020) are described below.

pIC50: −log10 of the molar value. Calls of active or inactive are those of the source. The calls are words filed in the database; no cut-off is given here.

Data set [1] deals with T1, Protein arginine N-methyltransferase 6 (Homo sapiens, UniProt Q96LA8). Kind of data set: Time dependent inhibition of human PRMT6 pre-incubated for 1 to 30 mins using [3H]SAM as donor and [3H]methylated biotin-labeled peptide as substrate by scintillation proximity assay. A general note: Scintillation proximity formats need no separation of bound from free tracer.
Target sequence in this assay (Q96LA8 whole entry, looked up): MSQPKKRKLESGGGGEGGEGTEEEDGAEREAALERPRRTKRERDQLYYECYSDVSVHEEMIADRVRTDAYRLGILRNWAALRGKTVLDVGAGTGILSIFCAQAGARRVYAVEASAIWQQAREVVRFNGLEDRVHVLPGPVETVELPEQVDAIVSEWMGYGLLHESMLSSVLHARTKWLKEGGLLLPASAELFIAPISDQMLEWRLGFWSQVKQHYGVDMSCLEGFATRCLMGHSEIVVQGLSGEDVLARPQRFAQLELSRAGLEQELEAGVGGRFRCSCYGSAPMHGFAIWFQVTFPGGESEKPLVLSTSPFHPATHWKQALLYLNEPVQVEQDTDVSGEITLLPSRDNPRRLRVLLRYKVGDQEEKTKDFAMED
For data set [2], the target named is T1, Protein arginine N-methyltransferase 6. Kind of data set: […] inhibition of human PRMT6 pre-incubated for 1 to 30 mins using [3H]SAM as donor and [3H]methylated biotin-labeled peptide as substrate by scintillation proximity assay.
Target sequence in this assay (Q96LA8 whole entry, looked up): as above
The target in data set [3] is T2, Protein arginine N-methyltransferase 1 (Homo sapiens, UniProt Q99873). Kind of data set: Inhibition of PRMT1 in human MCF7 cells assessed as reduction in H4R3me2a levels incubated for 2 days by fluorescence based assay. The format is cell-based. An outline of the steps: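 MCF7 cells with endogenous PRMT1 were treated with compound for 2 days, with MS023 (1 μM) as positive control. The H4R3me2a fluorescence signal was normalized to H4 and fitted nonlinearly to give IC50.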

Data set [4] addresses T3, Histone-arginine methyltransferase CARM1 (Homo sapiens) (UniProt Q86X55).
T3 sequence (whole entry): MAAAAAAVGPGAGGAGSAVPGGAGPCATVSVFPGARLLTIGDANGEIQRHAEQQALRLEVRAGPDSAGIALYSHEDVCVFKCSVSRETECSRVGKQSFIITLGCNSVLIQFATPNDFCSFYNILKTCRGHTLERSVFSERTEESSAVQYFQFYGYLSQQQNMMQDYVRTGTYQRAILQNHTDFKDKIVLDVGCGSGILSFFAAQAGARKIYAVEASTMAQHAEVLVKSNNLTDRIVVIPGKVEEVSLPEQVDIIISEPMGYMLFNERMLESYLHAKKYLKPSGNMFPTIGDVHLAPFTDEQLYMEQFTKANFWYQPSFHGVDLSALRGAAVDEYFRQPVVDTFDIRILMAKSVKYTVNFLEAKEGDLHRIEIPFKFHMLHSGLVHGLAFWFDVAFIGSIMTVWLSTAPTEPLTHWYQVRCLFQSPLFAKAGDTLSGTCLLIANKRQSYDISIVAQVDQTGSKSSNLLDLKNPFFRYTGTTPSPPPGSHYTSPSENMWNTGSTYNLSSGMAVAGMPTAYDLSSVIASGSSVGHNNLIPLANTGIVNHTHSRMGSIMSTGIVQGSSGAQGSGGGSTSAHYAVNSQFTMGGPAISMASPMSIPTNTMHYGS
Kind of data set: Inhibition of PRMT4 in human MCF7 cells assessed as reduction in BAF155 asymmetric dimethylation at 0.2 to 20 uM incubated for 2 days. In kind it is cell-based.

The test system of data set [5] is HEK-293T. Kind of data set: Toxicity in HEK293T cells assessed as reduction in cell viability up to 20 uM incubated for 3 days by CCK8 assay. The format is cell-based. The note with it: human, 72 h. An outline of the steps: (§1)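 Cells seeded 1×10^4 per well in triplicate, treated after 24 h with serial dilutions from 20 μM for 3 days; CCK-8 (WST-8) added, 4 h at 37 °C, absorbance at 450 nm; mean ± SD of three replicate experiments.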
A general note: Tetrazolium dyes change colour on reduction, which living cells bring about.

Data set [6] deals with T3, Histone-arginine methyltransferase CARM1 (Homo sapiens). Kind of data set: Inhibition of PRMT4 (unknown origin) assessed as reduction in incorporation of [3H]-labeled methyl group into biotinylated substrate using [3H-SAM] at 10 uM incubated for 1 hr by scintillation proximity assay. The gist of the method: (§2)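 Panel of 33 methyltransferases (22 PKMTs, 3 DNMTs, 8 PRMTs), each tested at 10 and 50 μM compound. Activity was read as ³H-methyl transfer from ³H-SAM in a radiometric assay done as previously described.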

Data set [7] concerns the target T4, Protein arginine N-methyltransferase 3 (Homo sapiens, UniProt O60678). Kind of data set: Inhibition of PRMT3 (unknown origin) expressed in HEK293T cells were co-transfected with GFP-tagged histone H4 peptide assessed as reduction in H4R3 arginine asymmetric dimethylation at 0.2 to 20 uM incubated for 20 hrs. The format is cell-based.
Target sequence in this assay (O60678 2-531 limits assumed): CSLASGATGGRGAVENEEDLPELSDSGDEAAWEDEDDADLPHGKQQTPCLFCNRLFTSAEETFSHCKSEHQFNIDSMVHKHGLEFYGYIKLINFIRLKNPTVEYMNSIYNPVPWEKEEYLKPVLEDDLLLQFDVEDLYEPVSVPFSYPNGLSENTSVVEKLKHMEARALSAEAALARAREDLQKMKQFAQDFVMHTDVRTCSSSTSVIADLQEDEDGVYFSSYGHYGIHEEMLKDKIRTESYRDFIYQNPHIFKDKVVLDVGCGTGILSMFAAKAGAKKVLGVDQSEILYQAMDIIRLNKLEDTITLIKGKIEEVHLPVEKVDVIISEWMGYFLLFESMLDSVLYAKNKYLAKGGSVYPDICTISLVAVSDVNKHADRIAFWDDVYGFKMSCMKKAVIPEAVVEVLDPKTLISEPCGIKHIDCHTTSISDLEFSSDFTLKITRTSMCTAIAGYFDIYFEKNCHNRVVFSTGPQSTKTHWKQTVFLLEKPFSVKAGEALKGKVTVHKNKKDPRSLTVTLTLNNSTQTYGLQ
Data set [8] has as its system MCF7. Kind of data set: Toxicity in human MCF7 cells assessed as reduction in cell viability up to 20 uM incubated for 3 days by CCK8 assay. The format is cell-based. Particulars: mcf7, 72 h. The gist of the method: as §1
Data set [9] has as its target T1, Protein arginine N-methyltransferase 6. Kind of data set: Inhibition of PRMT6 (unknown origin) assessed as reduction in incorporation of [3H]-labeled methyl group into biotinylated substrate using [3H-SAM] at 10 uM incubated for 1 hr by scintillation proximity assay. An outline of the steps: as §2
Target sequence in this assay (Q96LA8 whole entry, looked up): as the sequence (Q96LA8 whole entry, looked up) above
In data set [10] the target is T4, Protein arginine N-methyltransferase 3. Kind of data set: Inhibition of PRMT3 (unknown origin) assessed as reduction in incorporation of [3H]-labeled methyl group into biotinylated substrate using [3H-SAM] at 10 uM incubated for 1 hr by scintillation proximity assay. An outline of the steps: as §2
Target sequence in this assay (O60678 2-531 limits assumed): as the sequence (O60678 2-531 limits assumed) above
Data set [11] has as its target T2, Protein arginine N-methyltransferase 1. Kind of data set: Inhibition of human PRMT1 using [3H]SAM as donor and [3H]methylated biotin-labeled peptide as substrate by scintillation proximity assay.
Target sequence in this assay (Q99873 whole entry): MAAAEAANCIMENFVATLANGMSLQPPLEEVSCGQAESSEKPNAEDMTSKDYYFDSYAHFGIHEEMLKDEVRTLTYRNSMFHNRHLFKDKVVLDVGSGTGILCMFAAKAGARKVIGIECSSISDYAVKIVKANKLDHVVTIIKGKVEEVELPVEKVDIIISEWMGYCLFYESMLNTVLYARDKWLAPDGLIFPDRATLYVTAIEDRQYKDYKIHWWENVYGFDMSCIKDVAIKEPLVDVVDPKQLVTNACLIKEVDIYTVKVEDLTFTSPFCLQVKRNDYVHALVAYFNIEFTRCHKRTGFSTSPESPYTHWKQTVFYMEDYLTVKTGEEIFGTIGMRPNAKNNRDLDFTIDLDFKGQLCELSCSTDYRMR
For data set [12], the target named is T5, Protein arginine N-methyltransferase 8 (Homo sapiens, UniProt Q9NR22). Kind of data set: Inhibition of PRMT8 (unknown origin) assessed as reduction in incorporation of [3H]-labeled methyl group into biotinylated substrate using [3H-SAM] at 10 uM incubated for 1 hr by scintillation proximity assay. An outline of the steps: as §2
Target sequence in this assay (Q9NR22 2-394 limits assumed): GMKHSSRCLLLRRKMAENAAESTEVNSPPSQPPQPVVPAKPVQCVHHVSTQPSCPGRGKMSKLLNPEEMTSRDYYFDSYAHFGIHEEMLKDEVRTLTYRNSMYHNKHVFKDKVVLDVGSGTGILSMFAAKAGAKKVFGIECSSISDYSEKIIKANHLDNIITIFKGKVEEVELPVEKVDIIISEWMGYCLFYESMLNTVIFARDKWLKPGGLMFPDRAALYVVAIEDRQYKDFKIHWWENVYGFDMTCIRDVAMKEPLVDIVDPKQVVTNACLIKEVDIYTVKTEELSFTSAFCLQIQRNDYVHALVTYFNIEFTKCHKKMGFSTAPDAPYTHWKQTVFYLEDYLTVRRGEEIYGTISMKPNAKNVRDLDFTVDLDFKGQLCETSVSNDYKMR
The target of data set [13] is T4, Protein arginine N-methyltransferase 3. Kind of data set: Inhibition of PRMT3 (unknown origin) assessed as reduction in incorporation of [3H]-labeled methyl group into biotinylated substrate using [3H-SAM] at 50 uM incubated for 1 hr by scintillation proximity assay relative to control. An outline of the steps: as §2
Target sequence in this assay (O60678 2-531 limits assumed): as the sequence (O60678 2-531 limits assumed) above
Data set [14] concerns the target T5, Protein arginine N-methyltransferase 8. Kind of data set: Inhibition of human PRMT8 using [3H]SAM as donor and [3H]methylated biotin-labeled peptide as substrate by scintillation proximity assay. The gist of the method: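 Radiometric SPA: ³H-methyl transfer from ³H-SAM to biotin-labeled peptide, captured on streptavidin/scintillant-coated plate, counts per minute read; substrate and cofactor each at their Km for the enzyme; compound titrated; IC50 from triplicate determinations, mean ± SD.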
Target sequence in this assay (Q9NR22 whole entry): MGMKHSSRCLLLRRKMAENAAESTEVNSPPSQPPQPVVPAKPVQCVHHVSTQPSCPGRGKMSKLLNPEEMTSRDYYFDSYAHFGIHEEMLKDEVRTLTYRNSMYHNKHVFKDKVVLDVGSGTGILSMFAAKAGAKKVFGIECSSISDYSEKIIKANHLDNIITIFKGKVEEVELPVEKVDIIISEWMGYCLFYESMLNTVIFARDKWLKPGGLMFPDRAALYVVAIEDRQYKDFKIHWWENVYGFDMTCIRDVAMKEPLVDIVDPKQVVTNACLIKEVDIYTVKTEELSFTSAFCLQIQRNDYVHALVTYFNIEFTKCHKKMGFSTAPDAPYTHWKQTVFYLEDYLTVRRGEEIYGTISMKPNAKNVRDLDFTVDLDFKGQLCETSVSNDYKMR

For data set [15], the target named is T1, Protein arginine N-methyltransferase 6. Kind of data set: Inhibition of human PRMT6 using [3H]SAM as donor and [3H]methylated biotin-labeled peptide as substrate by scintillation proximity assay. Particulars: read-out: IC50. An outline of the steps: (§3)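 Compound titrated into the reaction; 1 h enzyme–compound preincubation stated for PRMT6. Methylated peptide captured on streptavidin/scintillant-coated plates and counted (cpm). IC50 from concentration–response, triplicate, mean ± SD.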
Target sequence in this assay (Q96LA8 whole entry): as the sequence (Q96LA8 whole entry, looked up) above

For data set [16] the target is unchanged. Kind of data set: Inhibition of Flag-tagged PRMT6 (unknown origin) expressed in HEK293 cells at 0.1 to 10 uM incubated for 20 hrs assessed as reduction in H3R2me2a levels. In kind it is cell-based.
Target sequence in this assay (Q96LA8 whole entry, looked up): as above
Data set [17] deals with T6, Histone-arginine methyltransferase CARM1 (Homo sapiens, UniProt Q86X55).
T6 sequence (Q86X55 whole entry): T3 sequence (whole entry)
Kind of data set: Inhibition of human PRMT4 using [3H]SAM as donor and [3H]methylated biotin-labeled peptide as substrate by scintillation proximity assay. The gist of the method:
as §3

Data set [18] deals with T4, Protein arginine N-methyltransferase 3. Kind of data set: Inhibition of human PRMT3 using [3H]SAM as donor and [3H]methylated biotin-labeled peptide as substrate by scintillation proximity assay. The gist of the method:
as §3
Target sequence in this assay (O60678 whole entry): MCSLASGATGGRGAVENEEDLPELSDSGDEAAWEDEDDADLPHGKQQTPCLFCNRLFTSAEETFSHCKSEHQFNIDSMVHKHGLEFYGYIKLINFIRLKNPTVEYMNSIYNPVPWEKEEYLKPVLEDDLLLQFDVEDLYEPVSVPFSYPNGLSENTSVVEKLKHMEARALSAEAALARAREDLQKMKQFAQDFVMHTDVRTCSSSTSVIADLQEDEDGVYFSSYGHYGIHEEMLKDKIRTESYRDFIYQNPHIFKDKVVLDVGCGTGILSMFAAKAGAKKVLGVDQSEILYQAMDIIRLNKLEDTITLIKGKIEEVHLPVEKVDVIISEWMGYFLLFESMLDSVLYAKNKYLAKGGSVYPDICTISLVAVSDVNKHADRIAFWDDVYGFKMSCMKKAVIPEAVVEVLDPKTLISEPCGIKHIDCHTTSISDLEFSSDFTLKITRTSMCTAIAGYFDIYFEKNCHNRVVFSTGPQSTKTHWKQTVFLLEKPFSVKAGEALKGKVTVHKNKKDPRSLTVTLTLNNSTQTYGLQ

Data set [19] addresses T5, Protein arginine N-methyltransferase 8. Kind of data set: Inhibition of PRMT8 (unknown origin) assessed as reduction in incorporation of [3H]-labeled methyl group into biotinylated substrate using [3H-SAM] at 50 uM incubated for 1 hr by scintillation proximity assay relative to control. An outline of the steps: as §2
Target sequence in this assay (Q9NR22 2-394 limits assumed): as the sequence (Q9NR22 2-394 limits assumed) above
The target of data set [20] is T1, Protein arginine N-methyltransferase 6. Kind of data set: Inhibition of PRMT6 (unknown origin) assessed as reduction in incorporation of [3H]-labeled methyl group into biotinylated substrate using [3H-SAM] at 50 uM incubated for 1 hr by scintillation proximity assay relative to control. The gist of the method: as §2
Target sequence in this assay (Q96LA8 whole entry, looked up): as the sequence (Q96LA8 whole entry, looked up) above
Data set [21] has as its target T3, Histone-arginine methyltransferase CARM1 (Homo sapiens). Kind of data set: Inhibition of PRMT4 (unknown origin) assessed as reduction in incorporation of [3H]-labeled methyl group into biotinylated substrate using [3H-SAM] at 50 uM incubated for 1 hr by scintillation proximity assay relative to control. The gist of the method:
as §2

Data set [22] relates to PNT2. Kind of data set: Toxicity in human PNT2 cells assessed as reduction in cell viability up to 20 uM incubated for 3 days by CCK8 assay. The note with it: pnt2, 72 h. In kind it is cell-based. The gist of the method: as §1
Data set [23] concerns the target T1, Protein arginine N-methyltransferase 6. Kind of data set: Covalent binding affinity to human PRMT6 assessed as covalent adduct. formation at 300 uM pre-incubated for 1 hr by mass spectrometry. An outline of the steps:
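PRMT protein at 15 μM was incubated 1 h at room temperature with a 20-fold molar excess of inhibitor (300 μM). The reaction was quenched with 0.1% aqueous TFA, separated by HPLC (5–95% acetonitrile in water) and analysed by ESI time-of-flight LC/MS for protein–ligand adduct mass.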
Target sequence in this assay (Q96LA8 whole entry, looked up): as above

Data set [24] shares this target. Kind of data set: Inhibition of Flag-tagged PRMT6 (unknown origin) expressed in HEK293 cells at 2 uM incubated for 20 hrs assessed as reduction in H3R2me2a levels. The format is cell-based.
Data set [25] in a line: Inhibition of type 1 PRMT (unknown origin). Details: species or system Homo sapiens.
In data set [26] the target is T3, Histone-arginine methyltransferase CARM1 (Homo sapiens). Kind of data set: Inhibition of PRMT4 in human MCF7 cells assessed as reduction in BAF155 asymmetric dimethylation at 2 uM incubated for 2 days. In kind it is cell-based.
Data set [27] has the same target. Kind of data set: Inhibition of PRMT4 in human MCF7 cells assessed as reduction in BAF155 asymmetric dimethylation at 2.2 to 20 uM incubated for 2 days. In kind it is cell-based.
In data set [28] the target is T4, Protein arginine N-methyltransferase 3. Kind of data set: Inhibition of PRMT3 (unknown origin) expressed in HEK293T cells were co-transfected with GFP-tagged histone H4 peptide assessed as reduction in H4R3 arginine asymmetric dimethylation at 2.2 to 20 uM incubated for 20 hrs. In kind it is cell-based.
Target sequence in this assay (O60678 2-531 limits assumed): as the sequence (O60678 2-531 limits assumed) above

On to `CCC(=O)Nc1cccc(-c2c[nH]cc2CN(C)CCN)c1`, for which the TDI result in data set [1] was “inactive”. Moreover, the inhibition result in data set [2] and in data set [16] was “Active” throughout. In addition, the pIC50 (in general, the negative decadic logarithm of the IC50, by convention in mol/L) in data set [3] is 5.17; in [11], 6.77; in data set [14] it was 6.89; in data set [15], 7.55; in data set [17], 5.70; in data set [18], 4.82. In addition, the inhibition (as a rule, the relative decrease from the control value, in per cent) in data set [3] was “Dose-dependent effect”; in [6] it was greater than 40%; in data set [9] it was greater than 40%; in [10], greater than 40%; in data set [12] it was greater than 40%; in data set [13] it was greater than 80%. Also, the inhibition in data set [19], in data set [20] and in data set [21] was greater than 80% throughout. The inhibition entry in [4] and in [7] was “inactive” each time. Besides, the Activity entry in [5], in data set [8] and in data set [22] was “Non-Toxic” throughout. In addition, in data set [23], the result was inactive.

On to `CC(C)Oc1ccc(-c2c[nH]cc2CN(C)CCN)cc1`, for which, in [24], the inhibition entry is “Active”. Further, the pIC50 in data set [25] is 6.92 to 8.40.

As to `CNCCN1CCC(c2cc(CN(C)C(=O)c3cccc(Oc4ccccc4)c3)ccn2)CC1`, the inhibition entry in data set [26] is “Active”.

`C=CC(=O)Nc1cccc(-c2c[nH]cc2CN(C)CCO)c1`: the Activity result in data set [5], in [8] and in data set [22] was “Non-Toxic” in each case. The inhibition in data set [9] stood at 50%; in [20], 80%. For the same compound, the inhibition result in [27], in [16] and in data set [28] was “inactive” throughout. For the same compound, the pIC50 in data set [14] is 4.64; in [15], 5.01; in data set [17], 4.29; in data set [18], less than 3.70. In addition, the result in data set [23] was inactive.
